Series [1] in a line: Selectivity ratio of CC50 for BALB/c mouse peritoneal macrophages to IC50 for amastigote stage of Leishmania amazonensis WHOM/BR/75/JOSEFA.
Series [2] has as its system Leishmania amazonensis. The experiment in a line: Antileishmanial activity against promastigote stage of Leishmania amazonensis WHOM/BR/75/JOSEFA after 72 hrs by hemocytometry. Format: functional, organism-based.
A short description of series [3]: Selectivity ratio of CC50 to IC50 for promastigote stage of Leishmania amazonensis WHOM/BR/75/JOSEFA. Also noted: reference not given here.
Series [4] in a line: Selectivity ratio of CC50 for monkey LLC-MK2 cells to IC50 for epimastigote stage of epimastigote stage of Trypanosoma cruzi Y.
Series [5] deals with Trypanosoma cruzi. The experiment in a line: Antitrypanosomal activity against trypomastigote stage of Trypanosoma cruzi Y infected in monkey LLC-MK2 cells after 96 hrs by Pizzi-Brener method. It counts as functional, organism-based.
Series [6] in a line: Selectivity ratio of CC50 for mouse J774A1 cells to IC50 for promastigote stage of Leishmania amazonensis WHOM/BR/75/JOSEFA. Format: ADME, cell-based, J774.A1. The following applies: read-out: Ratio CC50/IC50.
Series [7] deals with Trypanosoma cruzi. The experiment in a line: Antitrypanosomal activity against amastigote stage of Trypanosoma cruzi Y infected in monkey LLC-MK2 cells after 96 hrs by Geimsa staining-based light microscopy. It counts as functional, organism-based. The following applies: LLC-MK2, 96 h. The method in brief: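 LLCMK2 monolayers (2.5 x 10^5 cells/mL, 24 h, 37 °C, 5% CO2) infected with trypomastigotes at 10 per host cell for 24 h, washed, treated with compound (0.1 to 50 μM) 96 h. Methanol-fixed, Giemsa-stained, 200 cells counted; survival index (% infected × amastigotes/cell); IC50 by nonlinear regression.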

Series [8] can be described thus: Selectivity ratio of CC50 for monkey LLC-MK2 cells to EC50 for trypomastigote stage of Trypanosoma cruzi Y. It counts as ADME, cell-based. Particulars: read-out: Ratio CC50/EC50.
Series [9] deals with Trypanosoma cruzi. The experiment in a line: Antitrypanosomal activity against epimastigote stage of Trypanosoma cruzi Y after 96 hrs by hemocytometry. It counts as functional, organism-based. The method in brief: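 Log-phase parasites (promastigotes 3-day, Warren's medium + 10% FBS, 25°C; epimastigotes 4-day, LIT + 10% FBS, 28°C) seeded at 1 × 10^6 cells/mL with compound (0.1-100 µM; DMSO ≤1%). Promastigotes read at 72 h, epimastigotes at 96 h, by hemocytometer counting. IC50 by nonlinear regression.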

Series [10] concerns Leishmania amazonensis. Nature of the series: Antileishmanial activity against amastigote stage of Leishmania amazonensis WHOM/BR/75/JOSEFA infected in BALB/c mouse peritoneal macrophages after 72 hrs by Geimsa staining-based light microscopy. Format: functional, organism-based.
The nature of series [11]: Selectivity ratio of CC50 for monkey LLC-MK2 cells to IC50 for amastigote stage of Trypanosoma cruzi Y. It counts as ADME, cell-based. The following applies: read-out: Ratio CC50/IC50.
Series [12] can be described thus: Selectivity ratio of CC50 for monkey LLC-MK2 cells to IC50 for epimastigote stage of epimastigote stage of Trypanosoma cruzi Y. It counts as ADME, cell-based. The following applies: read-out: Ratio CC50/IC50.
In series [13] the test system is Trypanosoma cruzi. Nature of the series: Antitrypanosomal activity against amastigote stage of Trypanosoma cruzi.
For series [14], the system named is Trypanosoma cruzi. Nature of the series: Antitrypanosomal activity against trypomastigote stage of Trypanosoma cruzi Y infected in monkey LLC-MK2 cells after 24 hrs by Pizzi-Brener method. It counts as functional, organism-based. The following applies: LLC-MK2, 24 h. The gist of the method:
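Trypomastigotes harvested from infected LLCMK2 culture supernatant, 1 × 10^7 cells/mL with compound (0.1-50 µM), 24 h at 37°C, 5% CO2. Viability by motility (Pizzi–Brener); EC50 by nonlinear regression.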

Six compounds from ChEMBL document CHEMBL3396970, “Synthesis and biological evaluation of novel 2,3-disubstituted quinoxaline derivatives as antileishmanial and antitrypanosomal agents” (Eur J Med Chem, 2015) can be followed below.

One may read the IC50 as the midpoint of a concentration-inhibition curve. By EC50 is commonly meant the concentration that produces a half-maximal response. Consider `CS(=O)(=O)c1nc2ccc(Br)cc2nc1Cl`, for which the “Ratio CC50/IC50” value in [1] stood at 9.9. For the same compound, the IC50 stood at 0.2 µM in the series on Leishmania amazonensis [2], 13.5 µM with Trypanosoma cruzi [7], 0.3 µM in the series with Trypanosoma cruzi [9] and 1.4 µM with Leishmania amazonensis [10]. In addition, the selectivity ratio was 71.8 in [3]; 49.6 in [4]; 71.8 in [6]; 7 in series [8]; 1.1 in series [11]; 49.6 in series [12]. This compound returned an EC50 with Trypanosoma cruzi [5] of 1.8 µM.

In the case of `CS(=O)(=O)c1nc2ccc(Cl)cc2nc1Cl`, in series [1], the “Ratio CC50/IC50” value stood at 4.3. In addition, the IC50 with Leishmania amazonensis [2] stood at 0.2 µM; with Trypanosoma cruzi [7], 8.6 µM; with Trypanosoma cruzi [9], 0.3 µM; with Leishmania amazonensis [10] it was 3.1 µM. Besides, the selectivity ratio stood at 66 in [3]; 25.9 in series [4]; 66 in series [6]; 4.1 in [8]; 0.9 in [11]; 25.9 in [12]. The compound also gave an EC50 in the series on Trypanosoma cruzi [5] of 6.9 µM.

As to `CCCCNc1nc2ccc(OC)cc2nc1S(C)(=O)=O`, the “Ratio CC50/IC50” value in series [1] was determined as 3.3. The IC50 with Leishmania amazonensis [2] worked out at 2.5 µM; in the series with Trypanosoma cruzi [7], 14.3 µM; with Trypanosoma cruzi [9], 3.6 µM; in the series with Leishmania amazonensis [10] it was 12.9 µM. Besides, the selectivity ratio turned out to be 17.1 in series [3]; 108 in [4]; 17.1 in series [6]; 10 in [8]; 27.3 in series [11]; 108 in series [12]. In addition, in the series with Trypanosoma cruzi [5], the 50% effective concentration (EC50) is 39.2 µM.

With `COc1ccc2nc(NCCO)c(S(C)(=O)=O)nc2c1`, in [1], the “Ratio CC50/IC50” value is reported as 2.2. Further, the IC50 in the series with Leishmania amazonensis [2] was found to be 2.9 µM; with Trypanosoma cruzi [7], 40.5 µM; with Trypanosoma cruzi [9], 2.9 µM; with Leishmania amazonensis [10], 17.3 µM. Also, the selectivity ratio was 13.3 in series [3]; 25.2 in series [4]; 13.3 in [6]; 2 in series [8]; 1.8 in series [11]; 25.2 in series [12]. In the series on Trypanosoma cruzi [5], this compound gave an EC50 of 35.7 µM.

Consider `COc1ccc2nc(NC3CCCCC3)c([S+](C)[O-])nc2c1` (stereo not drawn), for which, in series [1], the “Ratio CC50/IC50” value is given as 2.8. In addition, the IC50 in the series with Leishmania amazonensis [2] turned out to be 2.5 µM; with Trypanosoma cruzi [7], 9.3 µM; in the series on Trypanosoma cruzi [9], 2.5 µM; in the series on Leishmania amazonensis [10], 7.3 µM. Besides, the selectivity ratio in series [3] was found to be 8; in series [4] it was 72.8; in [6], 8; in [8] it was 7.1; in series [11], 19.5; in [12] it was 72.8. The EC50 in the series on Trypanosoma cruzi [5] stood at 25.4 µM.

For `O=C(Cn1ccnc1[N+](=O)[O-])NCc1ccccc1` [BENZNIDAZOLE], the IC50 stood at 26.1 µM with Trypanosoma cruzi [13] and 8.1 µM with Trypanosoma cruzi [9]. Further, the EC50 in the series on Trypanosoma cruzi [14] stood at 3.4 µM.
